Experimental data taken from PMC8994735 (Targeted Oncology, 2021).
Like-named read-outs stand apart in the source and are kept apart here.

Legend:
[1] = test system: East Asian patients with advanced nonhematologic malignancies; assay: Dose-limiting toxicities and MTD/RP2D determination; format: in vivo, human
Method in brief: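 Standard 3 + 3 escalation with planned levels of 2 and 4 mg once daily and 20 and 30 mg once weekly, oral, in 28-day cycles; intermediate doses and expansion to 12 patients were permitted. DLTs were assessed in cycle 1 and covered grade ≥ 3 nonhematologic toxicity (with specified exceptions), defined hematologic events, and < 75% of planned doses given. Evaluable patients received ≥ 75% of planned doses (21 once daily, three once weekly).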

[2] = test system: advanced nonhematologic malignancies; assay: Antitumor activity: disease response by RECIST v1.1; format: in vivo, human
Method in brief: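 Oral dosing once daily (2, 3 or 4 mg) or once weekly (20 or 30 mg) in 28-day cycles. Treatment lasted up to 12 months or until progression, unacceptable toxicity or consent withdrawal. Response was assessed by RECIST v1.1 in the safety analysis set (patients receiving ≥ 1 dose). Analysis was descriptive, with no formal hypothesis testing.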

Western patients = conditions: cited from earlier work
[3] = test system: patients from the United States / Western patients; conditions: cited from earlier work
[4] = test system: nonhematologic malignancies/solid tumors, endometrial cancer; conditions: phase 2 study in endometrial cancer; single-agent 30 mg QW; cited from earlier work

SMILES: CC(C)n1nc(-c2ccc3oc(N)nc3c2)c2c(N)ncnc21 [sapanisertib]
- DLT of grade 3 stomatitis ([1]; 4 mg QD cohort): 2 n
- Dose-limiting toxicities (patients experiencing DLTs) ([1]; 4 mg QD cohort, cycle 1): three
- DLTs ([1]; 20 mg QW dose level): no patients experienced DLTs
- DLTs ([1]; 30 mg QW dose level): no patients experienced DLTs
- Maximum tolerated dose (MTD) ([1]; QD dosing, East Asian patients): 3 mg
- Recommended phase 2 dose (RP2D) ([1]; QD dosing, East Asian patients): 3 mg
- Recommended phase 2 dose (RP2D) ([1]; QW dosing, East Asian patients): 30 mg
- Best overall response of progressive disease ([2]; QD arm): 45%
- Clinical benefit rate (CR, PR, or SD of any duration) ([2]; QD arm): 45%
- Discontinuation due to progressive disease ([2]; QD arm): 64%
- Best overall response of progressive disease ([2]; QW arm): 33%
- Clinical benefit rate (CR, PR, or SD of any duration) ([2]; QW arm): 67%
- Discontinuation due to progressive disease ([2]; QW arm): 67%
- Patients with stable disease for ≥ 6 months ([2]; all cohorts): Three
- Complete response (CR) or partial response (PR) ([2]; either treatment arm): No patients
- Anti-tumor effect ([2]; heavily pretreated patients, across dosing schedules): Moderate anti-tumor effects and a favorable safety profile were observed with sapanisertib in this heavily pretreated patient population
- RP2D in Western patients (Western patients; QD, Western patient populations): 4 mg
- Lowest RP2D in previous studies in Western patients (Western patients; QD): 4 mg
- Lowest RP2D in previous studies in Western patients (Western patients; QW): 30 mg
- Incidence of stomatitis ([3]; 20 or 30 mg QW): 10%
- Incidence of stomatitis ([3]; sapanisertib 2–7 mg QD): 35%
- Incidence of stomatitis ([3]; sapanisertib 3 or 4 mg QD): 18%
- Incidence of stomatitis ([3]; sapanisertib 7–40 mg QW): 30%
- Pre-defined futility threshold [4]: did not meet a pre-defined futility threshold
